This note sets out measurements from ChEMBL document CHEMBL4385596, “Fragment-Based Discovery of a Qualified Hit Targeting the Latency-Associated Nuclear Antigen of the Oncogenic Kaposi's Sarcoma-Associated Herpesvirus/Human Herpesvirus 8” (J Med Chem, 2019).

Active and inactive are the calls of the source. The rule behind the calls is not given here.

A short description of assay [1]: Binding affinity to fluorescent labelled LBS2 DNA (unknown origin) by fluorescence polarization assay. The method, boiled down: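 Fixed concentration of His-tagged oligomerization-deficient LANA DBD mutant (aa1008-1146, 200 nM final) was pre-incubated 60 min with compound. Fluorescein-labelled LBS2 (10 nM final) was then added and incubated 90 min. Buffer was 10 mM HEPES, 150 mM NaCl, 0.005% Tween20, 5% DMSO. Polarization was read at ex 485/em 520 nm. Runs were done with and without LANA to exclude DNA or quenching interference. Duplicates, two independent experiments.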

Assay [2] deals with ORF 73 (Human herpesvirus 8, UniProt O40947). In words: Inhibition of fluorescent labelled LBS2 DNA binding to human herpesvirus 8 C-terminal His-tagged LANA oligomerization deficient mutant DBD (1008 to 1146 residues) expressed in Escherichia coli BL21 (DE3) preincubated for 60 mins followed by fluorescent labelled LBS2 addition and measured after 90 mins by fluorescence polarization assay. On the set-up: species or system Human gammaherpesvirus 8. The method, boiled down: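 FP competition assay. His-tagged LANA DBD mutant (200 nM final) pre-incubated with serially varied compound for 60 min. Fluorescein-labelled LBS1, LBS2 or LBS3 (10 nM final) then added and incubated 90 min. Buffer was 10 mM HEPES, 150 mM NaCl, 0.005% Tween20 with 5% DMSO. Read at excitation 485 nm, emission 520 nm. Duplicates in two independent experiments. Runs without LANA checked for interference. IC50 derived from dose-response.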

The subject of assay [3] is ORF 73 (Human herpesvirus 8), O40947 [UNDEFINED MUTATION]. The assay can be described thus: Inhibition of fluorescent labelled LBS2 DNA binding to human herpesvirus 8 C-terminal His-tagged LANA oligomerization deficient mutant DBD (1008 to 1146 residues) expressed in Escherichia coli BL21 (DE3) at 1 mM preincubated for 60 mins followed by fluorescent labelled LBS2 addition and measured after 90 mins by fluorescence polarization assay relative to control. The note with it: Human gammaherpesvirus 8. The method, boiled down:
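Single-concentration FP competition assay (1 mM or 500 µM compound). LANA DBD mutant (200 nM final) pre-incubated with compound for 60 min, then fluorescein-labelled LBS2 (10 nM final) added and incubated 90 min. Buffer was HEPES/NaCl/Tween20 with 5% DMSO. Read at excitation 485 nm, emission 520 nm. Percent inhibition from duplicates in two independent experiments.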

In the case of `Nc1ccc(-n2cc(-c3ccc(C(=O)O)cc3)nn2)cc1`, the result in assay [1] was inactive. In addition, the half-inhibitory concentration (IC50) in assay [2] (read-out: IC50) was 19 µM.
In assay [3], `Cc1cn(-c2ccccc2N)cn1` came in with an inhibition of 91%. The result in assay [1] was inactive.
For the compound `O=C(O)c1ccc(-n2cc(CO)nn2)cc1`, in assay [1], the result was inactive. The IC50 in assay [2] (read-out: IC50) is 79 µM.
On the same counts, the results for `COCc1cn(-c2ccc(C(=O)O)cc2)nn1` are “inactive” and 210 µM.
Regarding `Nc1cccc(-c2cn(-c3ccccc3)nn2)c1`, in assay [1], the result was inactive. In addition, the IC50 entry in assay [2] is “Not Active”.
Turning to `O=[N+]([O-])c1ccccc1-n1ccnc1`, the inhibition in assay [3] was 74%. Besides, the result in assay [1] was inactive.
Take `O=C(O)c1ccc(-n2cc(-c3cccc(NCC4CCCCC4)c3)nn2)cc1`: the outcome in assay [1] was inactive. In addition, in assay [2], the IC50 result is “Not Active”.
Consider `O=C(O)c1ccc(-n2cc(-c3ccccc3NCC3CCCCC3)nn2)cc1`, for which the outcome in assay [1] was inactive. The IC50 result in assay [2] was “Not Active”.
For `O=C(O)c1cccc(-n2ccnn2)c1`, the inhibition in assay [3] is 98%. Moreover, in assay [1], the result was inactive.
On the same counts, the results for `O=[N+]([O-])c1ccc(-n2ccnc2)cc1` are 22% and “inactive”.
On to `COCc1cn(-c2ccc(C(=O)OC)cc2)nn1`, for which, in assay [1], the outcome was inactive. Besides, the concentration for half-maximal inhibition (IC50) in assay [2] (read-out: IC50) was found to be 237 µM.
Take `O=C(O)c1ccc(-n2cc(-c3cccc(NCCN4CCOCC4)c3)nn2)cc1`: the outcome in assay [1] was inactive. Besides, the IC50 result in assay [2] was “Not Active”.
`CC(=O)Nc1ccccc1-n1ccnc1` gave an inhibition in assay [3] of 32%. In addition, the result in assay [1] was inactive.
For `Nc1ccccc1-n1cnc2ccccc21` the same measures were 32% and “inactive”.
Turning to `O=C(O)c1ccc(-n2cc(-c3ccccc3)nn2)cc1`, in assay [1], the outcome was inactive. Further, the half-maximal inhibitory concentration (IC50) in assay [2] (read-out: IC50) amounted to 232 µM.
`O=C(O)c1cccc(-n2ccnc2)c1` had an inhibition in assay [3] of 19%. For the same compound, the outcome in assay [1] was inactive.
As for `COc1ccccc1-n1ccnc1`, the inhibition in assay [3] amounted to 15%. In assay [1], the outcome was inactive.
On to `O=C(O)c1ccc(-n2ccnn2)cc1`, for which the inhibition in assay [3] turned out to be 35%. Moreover, the outcome in assay [1] was inactive.
`Oc1ccccc1-n1ccnc1`: the inhibition in assay [3] turned out to be 51%. In assay [1], the outcome was inactive.
For the compound `O=C(O)c1ccc(-n2cc(C3CC3)nn2)cc1`, the outcome in assay [1] was inactive. In addition, the IC50 in assay [2] (read-out: IC50) was 694 µM.
Consider `COC(=O)c1cn(-c2ccc(C(=O)O)cc2)nn1`, for which the outcome in assay [1] was inactive. Further, the IC50 in assay [2] (read-out: IC50) stood at 163 µM.
For `COC(=O)c1ccc(-n2cc(CO)nn2)cc1`, the result in assay [1] was inactive. Further, the IC50 in assay [2] (read-out: IC50) was 84 µM.
Regarding `O=[N+]([O-])c1cccc(-n2ccnc2)c1`, the inhibition in assay [3] was determined as 21%. Also, the result in assay [1] was inactive.
For the compound `O=C(O)c1ccc(-n2cc(-c3ccc(NCC4CCCCC4)cc3)nn2)cc1`, in assay [1], the result was inactive. Also, in assay [2], the half-inhibitory concentration (IC50) entry is reported as “Not Active”.
The compound `Nc1ccccc1-n1cnc(Br)c1` displayed an inhibition in assay [3] of 13%. In addition, the result in assay [1] was inactive.
As to `O=C(O)c1ccc(-c2cn(-c3ccc(O)cc3)nn2)cc1`, the outcome in assay [1] was inactive. Moreover, in assay [2] (read-out: IC50), the IC50 was 52 µM.
For `NCc1cn(-c2ccc(C(=O)O)cc2)nn1` the same measures were “inactive” and 30 µM.
On the same counts, the results for `O=C(O)c1ccc(-n2cc(-c3ccc(CO)cc3)nn2)cc1` are “inactive” and 27 µM.
On to `CC(=O)OCc1cn(-c2ccc(C(=O)O)cc2)nn1`, for which, in assay [1], the outcome was inactive. The IC50 entry in assay [2] was “Not Active”.
As to `O=C(O)c1ccc(-n2cc(-c3cccc(NCCc4ccccc4)c3)nn2)cc1`, the result in assay [1] was inactive. The IC50 entry in assay [2] is reported as “Not Active”.
